From PubChem
The list is not random: actives were taken first. Their share in the collection is about 2%.
LMPTP inh: blocks human LMPTP phosphatase | P24666 | 360,000 compounds, 0.22% hits | recombinant LMPTP-A, OMFP fluorogenic substrate, fluorescence intensity | inhibition, % at 20 µM;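 active means compounds that cut the enzyme signal by at least half of the control window in the single-dose screen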
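Test system: LMPTP-A phosphatase enzyme; input: 0.625 nM LMPTP-A final; reagent: OMFP substrate, 400 µM final; compound dosing: 20 µM single dose, 3% DMSO; incubation: 50 min dark incubation at room temperature; measured by: endpoint fluorescence intensity from OMFP dephosphorylation; measure: % inhibition relative to no-enzyme and uninhibited control wells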
SUMO1-SIM PPI: SUMO1-SIM interaction modulation; P63165; SUMO1 binding to a labelled peptide, TR-FRET, 1 h; inhibition, % at 20 µM; 360,000 compounds, 0.33% hits; in the data active means inhibition above about 37%
Target sequence (P63165 whole entry, looked up): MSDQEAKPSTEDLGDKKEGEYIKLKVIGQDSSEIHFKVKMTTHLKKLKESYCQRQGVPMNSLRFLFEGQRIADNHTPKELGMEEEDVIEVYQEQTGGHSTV
DNMT1 inh: DNMT1 (human) enzyme inhibition. inhibition (reported as % activation of signal), % at 10 µM. P26358. DNMT1 molecular beacon, Hinp1I cleavage, fluorescence. 360,000 compounds, 0.83% hits; in the data active means inhibition above about 50%
CSN inh: blocks human CSN-mediated cullin deneddylation; AID 651999; inhibition, % at 12.5 µM; Purified CSN, SCF-Nedd8-OG deneddylation, fluorescence polarization; 360,000 compounds, 0.38% hits;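 active means pattern-corrected inhibition above about 35%, with an unprinted fluorescence ratio check between 0.5 and 1.5, limit read from the data, passing the limit was not always enough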
Target sequence (Q92905 whole entry, looked up, one chain of several): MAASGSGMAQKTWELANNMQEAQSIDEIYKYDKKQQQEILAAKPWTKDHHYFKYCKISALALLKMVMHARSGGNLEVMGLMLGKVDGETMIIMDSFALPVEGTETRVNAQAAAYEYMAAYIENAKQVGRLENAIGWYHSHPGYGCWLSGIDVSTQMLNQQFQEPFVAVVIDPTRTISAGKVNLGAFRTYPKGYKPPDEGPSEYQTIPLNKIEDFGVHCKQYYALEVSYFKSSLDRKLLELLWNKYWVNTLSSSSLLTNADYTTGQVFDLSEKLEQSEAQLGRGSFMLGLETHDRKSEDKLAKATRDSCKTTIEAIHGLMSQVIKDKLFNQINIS
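assay system = purified human Csn5 enzyme expressed in HEK293T cells | amount = 0.24 nM enzyme | buffer or medium = Tris/NaCl/DTT buffer, pH 7.5 | reagent = 10 nM SCFSkp2-Nedd8OG | compound = one concentration, 12.5 µM, 0.25% DMSO | times = 90 min reaction at room temperature | signal = FP | read-out basis = % inhibition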
STEP inh: blocks human striatal-enriched tyrosine phosphatase; recombinant STEP, OMFP fluorogenic substrate, fluorescence; inhibition, % at 20 µM; 360,000 compounds, 0.25% hits; AID 588621;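 active means inhibition at 20 µM, scaled per plate between control wells, above about 37%, limit read from the data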
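Measure: Control-normalized % inhibition with plate pattern correction | Test system: STEP phosphatase, cell-free reaction | Medium: pH 6.0 Bis-Tris with DTT and Tween 20 | Technique: Fluorescence, 480/540 nm | Times: Reaction 20 min, ambient temperature | Doses: Single compound dose of 20 µM, 1% DMSO final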
Scp1 inh: blocks human Scp-1 phosphatase activity; Q9GZU7; 340,000 compounds, 0.88% hits; Recombinant Scp1, phosphopeptide, malachite green phosphate absorbance; inhibition, % at 20 µM;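 active means inhibition above about 50% at 20 µM, limit read from the data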
Target sequence (Q9GZU7 76-261 limits assumed): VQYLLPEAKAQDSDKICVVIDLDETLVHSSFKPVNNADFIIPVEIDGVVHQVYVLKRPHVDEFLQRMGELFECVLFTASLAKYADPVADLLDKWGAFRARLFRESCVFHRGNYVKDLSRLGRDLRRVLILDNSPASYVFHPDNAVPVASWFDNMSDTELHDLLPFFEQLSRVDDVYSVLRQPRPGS
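System: truncated SCP-1 phosphatase (76-261aa); medium: Tris acetate buffer pH 5.5 with MgCl2 and Tween-20; incubation: 45 min room-temperature reaction, 5 min colour, 30 min stabiliser; compound: single 20 µM dose, 1% DMSO; reagent: Phosphorylated 17-residue peptide substrate; read-out: % inhibition at 20 µM; technique: colorimetric free-phosphate detection, absorbance 630 nm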
Of the large screens only hits and unclear results are named; the others gave an inactive call.

NS(=O)(=O)c1ccc(CNC(=O)Cc2ccc(S(=O)(=O)N3CCOCC3)s2)cc1	none
CN(C)c1ccc(C=Cc2nccc3ccccc23)cc1	DNMT1 inh 69 (no result: Scp1 inh)
Cc1ccc(NC(=O)CN2C(=O)N/C(=C/c3ccccc3OCc3cccc(C(=O)O)c3)C2=O)cc1	CSN inh 72
CC(=O)Nc1ccc(C=NNc2nnc(NN=Cc3ccc(NC(C)=O)cc3)c3ccccc23)cc1	SUMO1-SIM PPI 40
CNc1nc2c(-c3ccc(Cl)cc3)nnn2c2ccccc12	LMPTP inh 76.5
CC(NC1=CC(=O)c2cccnc2C1=O)C(O)c1ccccc1 (stereo not drawn)	DNMT1 inh 72
CCN(C[C@H]1N[C@@](Cc2ccccc2)(C(=O)OC)[C@H]2C(=O)N(C)C(=O)[C@@H]12)C(=O)Nc1ccccc1	none
O=C(CSc1nnc2ccc(-c3ccco3)nn12)Nc1ccccc1F	LMPTP inh 53
CCn1cc(C(=O)O)c(=O)c2cc(F)c(N3CCN(C(=S)NC(=O)c4ccccc4Cl)CC3)cc21	LMPTP inh 63
COc1ccc(-c2cc(=O)c3ccc(O)cc3o2)cc1OC	none (no result: Scp1 inh)
Cc1c2c(cc3c1[nH]c1ccccc13)C=NCC2	CSN inh 65
Cc1cc(C)c2c(c1)NC(C(=O)O)C1CC=CC21 (stereo not drawn)	SUMO1-SIM PPI 42.4, DNMT1 inh 76.1, Scp1 inh 72.4
O=C(CSC(=S)N1CCCC1)N1CCN(S(=O)(=O)c2cccc([N+](=O)[O-])c2)CC1	none
O=S(=O)(Cc1ccccc1)Nn1cnnc1	SUMO1-SIM PPI 60
Cc1cc(NC(=O)c2ccccc2)nc2c1c(=O)oc1ccccc12	SUMO1-SIM PPI 52
COc1ccc(C(=O)Nc2cccnc2Cl)cc1OC	none
NS(=O)(=O)c1ccc(CCNC(=O)c2cc3ccccc3s2)cc1	Scp1 inh 58
Cc1cc(F)ccc1S(=O)(=O)N1CCCOC1CNC(=O)C(=O)NCCCN1CCOCC1 (stereo not drawn)	none
O=C(CCCN1C(=O)c2cccc3cccc(c23)C1=O)Nc1nccs1	SUMO1-SIM PPI 50
C#CCn1cc(C=C2C(=O)c3ccccc3C2=O)c2ccccc21	DNMT1 inh 59.6
O=C1c2cc(Cl)ccc2OC2(CCNCC2)C12CC(c1ccc(Cl)cc1)=NO2 (stereo not drawn)	CSN inh 68
COc1ccc(NS(=O)(=O)c2ccc3nc(COc4ccc(C#N)cc4)[nH]c3c2)cc1	none
COC(=O)c1c(C)cc(O)cc1O	none
CCOC(=O)C1=C(COc2ccccc2)NC(=O)NC1c1ccc(Br)cc1 (stereo not drawn)	SUMO1-SIM PPI 47
COc1ccc(CCNC(=O)c2cc(-c3cc(C)ccc3O)n[nH]2)cc1OC	none
Cc1cc2nc(-c3cccc(Br)c3)c(CC(C)(C)C)n2c(C)c1Br	CSN inh 131.8 (no result: Scp1 inh)
CCOC(=O)c1cc2c(nc1C)-c1cc(Cl)cc(Cl)c1OC2O (stereo not drawn)	none
Cc1ccc(S(=O)(=O)c2cn(C)c3cc(N4CCN(C)CC4)c(F)cc3c2=O)cc1	none
O=C(Nc1nc2c(Br)cc(Br)cc2c(=O)s1)c1ccco1	Scp1 inh 93
COc1ccccc1C(=O)NCCC(=O)NCC1CCCO1 (stereo not drawn)	none
COc1ccc(N2CCN(Cc3cc(=O)oc4cc5c(cc34)CCCC5)CC2)cc1	DNMT1 inh 56
CCOC(=O)C1C(C(=O)OC)=C(c2ccc(OC)cc2)c2ccccc2N1S(=O)(=O)C(F)(F)F (stereo not drawn)	none
CSc1cccc(NS(=O)(=O)c2cc(Br)cnc2N)c1	none
NS(=O)(=O)c1ccc(CNC(=O)c2cc(=O)c3ccccc3o2)cc1	none
Cc1nc(C(=O)NC(C)C)nn1-c1cc(Cl)cc(Cl)c1	none
COc1cc2nc(NC(=O)c3ccc(F)cc3Cl)sc(=O)c2cc1OC	none
C/C=C/C=C\C(=O)Nc1cccc(C2=NOC3(C2)C[C@H](C(N)=O)N(C(=O)CC#N)C3)c1 (stereo partly drawn)	SUMO1-SIM PPI 71, Scp1 inh 67
O=C(N/N=C/c1cccc([N+](=O)[O-])c1)c1nc2ccccc2c(=O)[nH]1	none
O=C1/C(=C/c2ccccn2)COc2ccccc21	none
COc1cccc(-n2nc3c(-n4ncc(C#N)c4N)nnc(C)c3c2C)c1	CSN inh 58
CN(C)CCNC(=O)c1cccc(-c2cnc3c(NC=O)cc(-c4cccs4)cn23)c1	SUMO1-SIM PPI 51 (no result: Scp1 inh)
CCOC(=O)c1c(CSc2ccccc2)n(C)c2cc(Br)c(OCC(O)CNC(CO)(CO)CO)cc12 (stereo not drawn)	CSN inh 71
O=C(OCC(=O)N1CCc2ccccc2C1)c1ccc(F)cc1Cl	none
COC(=O)[C@@]1(Cc2ccc(F)cc2)[C@H]2c3cc(C(=O)N4CCCC4)n(CC4CC4)c3C[C@H]2CN1C(=O)c1ccccc1	none (no result: DNMT1 inh, STEP inh, Scp1 inh)
O=C(C1CCN(S(=O)(=O)c2cc(Cl)ccc2Cl)CC1)N1CCCC1	none
O=C(c1ccco1)N1CCN(C(=O)C2CCN(S(=O)(=O)Cc3ccccc3)CC2)CC1	CSN inh 62
Cc1c(Cl)cccc1-c1ccc(/C=N/n2cnnc2)o1	none
Cn1c(CCC(=O)Nc2cc(S(C)(=O)=O)ccc2Cl)nc2cc(S(=O)(=O)N3CCOCC3)ccc21	none
N#Cc1c(-c2ccc(Cl)cc2)cc(-c2cccs2)nc1SCC(=O)O	LMPTP inh 92, STEP inh 98, Scp1 inh 90
COC(=O)[C@@]1(Cc2ccc(F)cc2)[C@H]2c3cc(C(=O)N(C)C)n(Cc4cc(C)n(C)n4)c3C[C@H]2CN1C(=O)c1ccccc1	CSN inh 102.1 (no result: DNMT1 inh, STEP inh, Scp1 inh)
Cc1ccc(C(=O)CSc2nnc(-c3ccco3)n2C)cc1	none
Cc1c2ccncc2cc2c1[nH]c1ccccc12	LMPTP inh 55
CCc1ccc(N2CSC3=C(C#N)C(c4cccs4)CC(=O)N3C2)cc1 (stereo not drawn)	CSN inh 36
